In ChEMBL document CHEMBL1157912, “Impact of nature and length of linker incorporated in agonists on toll-like receptor 9-mediated immune responses” (J Med Chem, 2010):

What was measured:
[1] = biological target: T1, Toll-like receptor 9 (Mus musculus) (UniProt Q9EQU3); assay: Activation of mouse TLR9 expressed in HEK293 cells assessed as induction of NF-kappaB activity after 18 hrs by SEAP assay; format: cell-based
T1 sequence (whole entry): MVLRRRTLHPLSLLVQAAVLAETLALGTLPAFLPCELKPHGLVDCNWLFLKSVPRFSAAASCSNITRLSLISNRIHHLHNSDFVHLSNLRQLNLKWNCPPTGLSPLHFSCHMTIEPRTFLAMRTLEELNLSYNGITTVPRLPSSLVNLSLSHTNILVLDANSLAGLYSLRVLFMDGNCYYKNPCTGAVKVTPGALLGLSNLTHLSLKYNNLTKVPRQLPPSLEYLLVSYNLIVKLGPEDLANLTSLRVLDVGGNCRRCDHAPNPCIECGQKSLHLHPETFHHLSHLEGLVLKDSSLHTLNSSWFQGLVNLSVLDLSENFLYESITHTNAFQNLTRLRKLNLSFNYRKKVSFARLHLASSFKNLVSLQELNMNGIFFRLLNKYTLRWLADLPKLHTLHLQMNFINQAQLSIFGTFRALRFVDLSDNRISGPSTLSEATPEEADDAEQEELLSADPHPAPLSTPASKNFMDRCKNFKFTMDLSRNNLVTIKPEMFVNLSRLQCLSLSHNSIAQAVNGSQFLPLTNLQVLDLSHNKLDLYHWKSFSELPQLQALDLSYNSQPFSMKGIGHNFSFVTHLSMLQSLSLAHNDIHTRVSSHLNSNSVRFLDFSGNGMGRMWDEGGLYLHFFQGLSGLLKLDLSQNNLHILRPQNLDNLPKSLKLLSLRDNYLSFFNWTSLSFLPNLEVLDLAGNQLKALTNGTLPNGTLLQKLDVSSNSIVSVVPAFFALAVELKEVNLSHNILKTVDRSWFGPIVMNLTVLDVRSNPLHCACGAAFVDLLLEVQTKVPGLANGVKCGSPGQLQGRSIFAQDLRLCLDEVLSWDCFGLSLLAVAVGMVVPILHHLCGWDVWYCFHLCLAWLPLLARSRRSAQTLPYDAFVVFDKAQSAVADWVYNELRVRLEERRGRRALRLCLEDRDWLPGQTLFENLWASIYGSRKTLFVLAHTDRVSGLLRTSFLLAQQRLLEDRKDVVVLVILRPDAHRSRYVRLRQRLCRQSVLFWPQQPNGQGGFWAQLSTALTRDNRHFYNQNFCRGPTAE
Method in brief: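 HEK293 cells stably expressing mouse TLR9 were grown in DMEM with 10% heat-inactivated FBS. At 80% confluence they were transiently transfected with a SEAP reporter plasmid (100 ng/well, lipofectamine) for 6 h. Medium was then replaced and agonists were added for 18 h. Supernatant SEAP was read with QuantiBlue substrate at 620-645 nm. Results are expressed as fold NF-κB activity over PBS control.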

[2] = biological target: T1, Toll-like receptor 9 (Mus musculus); assay: Induction of TLR9-mediated IL12 production in C57BL/6 mouse spleen cells after 24 hrs by ELISA; format: cell-based
Method in brief: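 C57BL/6 mouse spleen cells were cultured with agonists at 0.1, 0.3, 1, 3 and 10 μg/mL for 24 h. Secreted IL-12 and IL-6 in the supernatants were measured by ELISA. Values are averages of triplicate wells from one representative of at least two independent experiments.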

[3] = biological target: T2, Toll-like receptor 9 (Homo sapiens) (UniProt Q9NR96); assay: Induction of TLR9-mediated immune stimulation in human PBMC assessed as IL2R production at 10 ug/ml after 24 hrs by luminex multiplex assay (RVb = 0.02 +/- 0.01 ng/ml)
T2 sequence (whole entry): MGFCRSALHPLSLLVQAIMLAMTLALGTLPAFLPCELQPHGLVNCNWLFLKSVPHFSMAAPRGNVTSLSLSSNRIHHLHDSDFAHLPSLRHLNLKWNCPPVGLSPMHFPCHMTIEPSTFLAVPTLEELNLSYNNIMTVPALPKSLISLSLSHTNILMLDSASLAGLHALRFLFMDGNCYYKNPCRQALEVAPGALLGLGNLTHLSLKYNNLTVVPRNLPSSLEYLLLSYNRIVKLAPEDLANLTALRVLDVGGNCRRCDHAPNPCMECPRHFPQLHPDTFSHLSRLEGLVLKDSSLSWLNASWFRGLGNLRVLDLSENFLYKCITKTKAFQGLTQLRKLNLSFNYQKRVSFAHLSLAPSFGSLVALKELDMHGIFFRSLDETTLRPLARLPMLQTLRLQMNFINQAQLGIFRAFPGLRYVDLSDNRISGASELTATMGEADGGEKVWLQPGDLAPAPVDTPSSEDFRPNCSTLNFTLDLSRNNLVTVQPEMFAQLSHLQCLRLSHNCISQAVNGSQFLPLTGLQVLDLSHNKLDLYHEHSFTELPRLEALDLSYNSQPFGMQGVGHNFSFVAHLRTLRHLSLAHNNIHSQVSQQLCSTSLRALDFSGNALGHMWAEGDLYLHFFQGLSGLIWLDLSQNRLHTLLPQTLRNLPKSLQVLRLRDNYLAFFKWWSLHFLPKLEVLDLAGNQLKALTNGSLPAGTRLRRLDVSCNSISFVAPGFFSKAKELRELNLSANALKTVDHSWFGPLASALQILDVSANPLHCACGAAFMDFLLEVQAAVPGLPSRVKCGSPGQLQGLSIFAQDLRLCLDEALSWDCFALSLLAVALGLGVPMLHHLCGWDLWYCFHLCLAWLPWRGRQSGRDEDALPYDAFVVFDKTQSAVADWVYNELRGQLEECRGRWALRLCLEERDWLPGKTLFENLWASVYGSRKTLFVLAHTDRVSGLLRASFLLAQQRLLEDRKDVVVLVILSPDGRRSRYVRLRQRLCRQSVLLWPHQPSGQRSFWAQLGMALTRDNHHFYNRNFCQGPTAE

[4] = biological target: T2, Toll-like receptor 9 (Homo sapiens); assay: Induction of TLR9-mediated immune stimulation in human PBMC assessed as IL6 production at 2 ug/ml after 24 hrs by luminex multiplex assay (RVb = 0.01 ng/ml)
[5] = biological target: T2, Toll-like receptor 9 (Homo sapiens); assay: Induction of TLR9-mediated immune stimulation in human PBMC assessed as IL12 production at 2 ug/ml after 24 hrs by luminex multiplex assay (RVb = 0.00 ng/ml)
[6] = biological target: T2, Toll-like receptor 9 (Homo sapiens); assay: Induction of TLR9-mediated immune stimulation in human PBMC assessed as MIP1alpha production at 2 ug/ml after 24 hrs by luminex multiplex assay (RVb = 0.01 ng/ml)
[7] = biological target: T2, Toll-like receptor 9 (Homo sapiens); assay: Induction of TLR9-mediated immune stimulation in human PBMC assessed as MIP1beta production at 10 ug/ml after 24 hrs by luminex multiplex assay (RVb = 0.03 +/- 0.02 ng/ml)
[8] = biological target: T2, Toll-like receptor 9 (Homo sapiens); assay: Induction of TLR9-mediated immune stimulation in human PBMC assessed as RANTES production at 2 ug/ml after 24 hrs by luminex multiplex assay (RVb = 0.05 +/- 0.04 ng/ml)
[9] = biological target: T2, Toll-like receptor 9 (Homo sapiens); assay: Induction of TLR9-mediated immune stimulation in human PBMC assessed as RANTES production at 10 ug/ml after 24 hrs by luminex multiplex assay (RVb = 0.05 +/- 0.04 ng/ml)

Activity [1]	Activity [2]	Activity [3] [ng/mL]	Activity [4] [ng/mL]	Activity [5] [ng/mL]	Activity [6] [ng/mL]	Activity [7] [ng/mL]	Activity [8] [ng/mL]	Activity [9] [ng/mL]	SMILES
Dose-dependent effect	Dose-dependent effect	0.12	0.31	0.14	0.05	0.61	0.31	1.15	Cc1cn([C@H]2C[C@H](OCCC(O)CCOP(=O)(S)O[C@H]3C[C@H](n4cc(C)c(=O)[nH]c4=O)O[C@@H]3COP(=O)(S)O[C@H]3[C@@H](O)[C@H](n4ccc(N)nc4=O)O[C@@H]3COP(=O)(S)O[C@H]3C[C@H](n4cc(C)c(=O)[nH]c4=O)O[C@@H]3COP(=O)(S)O[C@H]3C[C@H](n4cc(C)c(=O)[nH]c4=O)O[C@@H]3COP(=O)(S)O[C@H]3C[C@H](n4ccc5c(=O)[nH]c(N)nc54)O[C@@H]3COP(=O)(S)O[C@H]3[C@@H](O)[C@H](n4ccc(N)nc4=O)O[C@@H]3COP(=O)(S)O[C@H]3C[C@H](n4cc(C)c(=O)[nH]c4=O)O[C@@H]3COP(=O)(S)O[C@H]3[C@@H](O)[C@H](n4cnc5c(=O)[nH]c(N)nc54)O[C@@H]3COP(=O)(S)O[C@H]3C[C@H](n4cc(C)c(=O)[nH]c4=O)O[C@@H]3COP(=O)(S)O[C@H]3[C@@H](O)[C@H](n4ccc(N)nc4=O)O[C@@H]3COP(=O)(S)O[C@H]3C[C@H](n4cc(C)c(=O)[nH]c4=O)O[C@@H]3CO)[C@@H](COP(=O)(S)O[C@H]3[C@@H](O)[C@H](n4ccc(N)nc4=O)O[C@@H]3COP(=O)(S)O[C@H]3C[C@H](n4cc(C)c(=O)[nH]c4=O)O[C@@H]3COP(=O)(S)O[C@H]3C[C@H](n4cc(C)c(=O)[nH]c4=O)O[C@@H]3COP(=O)(S)O[C@H]3C[C@H](n4ccc5c(=O)[nH]c(N)nc54)O[C@@H]3COP(=O)(S)O[C@H]3[C@@H](O)[C@H](n4ccc(N)nc4=O)O[C@@H]3COP(=O)(S)O[C@H]3C[C@H](n4cc(C)c(=O)[nH]c4=O)O[C@@H]3COP(=O)(S)O[C@H]3[C@@H](O)[C@H](n4cnc5c(=O)[nH]c(N)nc54)O[C@@H]3COP(=O)(S)O[C@H]3C[C@H](n4cc(C)c(=O)[nH]c4=O)O[C@@H]3COP(=O)(S)O[C@H]3[C@@H](O)[C@H](n4ccc(N)nc4=O)O[C@@H]3COP(=O)(S)O[C@H]3C[C@H](n4cc(C)c(=O)[nH]c4=O)O[C@@H]3CO)O2)c(=O)[nH]c1=O (some centres not stated)
–	Dose-dependent effect	0.07	0.02	0.03	0.04	0.15	0.16	0.52	Cc1cn([C@H]2C[C@H](OCC(O)COP(=O)(S)O[C@H]3C[C@H](n4cc(C)c(=O)[nH]c4=O)O[C@@H]3COP(=O)(S)O[C@H]3[C@@H](O)[C@H](n4ccc(N)nc4=O)O[C@@H]3COP(=O)(S)O[C@H]3[C@@H](O)[C@H](n4cnc5c(N)ncnc54)O[C@@H]3COP(=O)(S)O[C@H]3[C@@H](O)[C@H](n4cnc5c(N)ncnc54)O[C@@H]3COP(=O)(S)O[C@H]3[C@@H](O)[C@H](n4ccc(N)nc4=O)O[C@@H]3COP(=O)(S)O[C@H]3[C@@H](O)[C@H](n4ccc(N)nc4=O)O[C@@H]3COP(=O)(S)O[C@H]3[C@@H](O)[C@H](n4cnc5c(N)ncnc54)O[C@@H]3COP(=O)(S)O[C@H]3[C@@H](O)[C@H](n4ccc(N)nc4=O)O[C@@H]3COP(=O)(S)O[C@H]3[C@@H](O)[C@H](n4cnc5c(N)ncnc54)O[C@@H]3COP(=O)(S)O[C@H]3[C@@H](O)[C@H](n4ccc(N)nc4=O)O[C@@H]3COP(=O)(S)O[C@H]3[C@@H](O)[C@H](n4cnc5c(N)ncnc54)O[C@@H]3CO)[C@@H](COP(=O)(S)O[C@H]3[C@@H](O)[C@H](n4ccc(N)nc4=O)O[C@@H]3COP(=O)(S)O[C@H]3[C@@H](O)[C@H](n4cnc5c(N)ncnc54)O[C@@H]3COP(=O)(S)O[C@H]3[C@@H](O)[C@H](n4cnc5c(N)ncnc54)O[C@@H]3COP(=O)(S)O[C@H]3[C@@H](O)[C@H](n4ccc(N)nc4=O)O[C@@H]3COP(=O)(S)O[C@H]3[C@@H](O)[C@H](n4ccc(N)nc4=O)O[C@@H]3COP(=O)(S)O[C@H]3[C@@H](O)[C@H](n4cnc5c(N)ncnc54)O[C@@H]3COP(=O)(S)O[C@H]3[C@@H](O)[C@H](n4ccc(N)nc4=O)O[C@@H]3COP(=O)(S)O[C@H]3[C@@H](O)[C@H](n4cnc5c(N)ncnc54)O[C@@H]3COP(=O)(S)O[C@H]3[C@@H](O)[C@H](n4ccc(N)nc4=O)O[C@@H]3COP(=O)(S)O[C@H]3[C@@H](O)[C@H](n4cnc5c(N)ncnc54)O[C@@H]3CO)O2)c(=O)[nH]c1=O (some centres not stated)
